Sampled rows, rich in hits. Any-hit rate of the full collection: about 2.6%.
SR-BI DiI inh = inhibitors of SR-BI mediated HDL lipid uptake, primary screen, ldlA[mSR-BI] cells, fluorescence, single point | ldlA[mSR-BI] CHO cells, DiI-HDL uptake fluorescence, 3 h | inhibition, % at 12.5 µM | actives 0.96% (n = 320,000) | AID 488896, 2010;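 active means mean replicate inhibition of at least 70% and a set share of replicates each scoring 70 or more; inconclusive means meets just one of the two criteria; inactive means fails both criteria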
Target sequence (Q61009 whole entry, looked up): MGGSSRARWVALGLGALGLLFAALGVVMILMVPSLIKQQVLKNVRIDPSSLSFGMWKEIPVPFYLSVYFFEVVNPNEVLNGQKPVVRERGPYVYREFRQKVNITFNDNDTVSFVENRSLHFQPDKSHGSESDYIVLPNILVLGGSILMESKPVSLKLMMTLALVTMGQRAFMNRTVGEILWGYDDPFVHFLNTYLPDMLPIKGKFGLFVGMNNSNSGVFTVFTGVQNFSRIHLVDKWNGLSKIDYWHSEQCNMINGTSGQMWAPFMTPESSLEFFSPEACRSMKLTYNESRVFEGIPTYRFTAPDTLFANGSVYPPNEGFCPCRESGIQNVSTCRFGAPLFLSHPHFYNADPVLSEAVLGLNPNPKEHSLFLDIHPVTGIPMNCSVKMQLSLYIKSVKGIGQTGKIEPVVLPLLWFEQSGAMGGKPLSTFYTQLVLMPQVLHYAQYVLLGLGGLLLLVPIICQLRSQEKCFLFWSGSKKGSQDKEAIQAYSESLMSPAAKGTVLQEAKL
XiGFP reactiv = activators of inactive X chromosome reactivation, primary screen, imaging, XiGFP fibroblasts, GFP high-content imaging, set 2; XiGFP mouse fibroblasts, % GFP-positive cells imaging, 3 d; cells co-treated with 5-aza-dC sensitizer; scaled so ellipticine positive control = 100%; activation, % at 7.58 µM; actives 0.055% (n = 360,000);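 active means mean normalized replicate activation at least 10% and every replicate at or above 10%; inconclusive means only one of the two criteria met; inactive means mean below 10% and not all replicates reach 10%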
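Material: SV40-immortalized XiGFP fibroblast cells, line 68-5-11 | Buffer or medium: DMEM containing 5-aza-dC | Dosing: One concentration, pinned | Times: 3 d treatment, 15 min room-temperature fixation | Controls: Ellipticine 6 µM positive control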
rRNA inh HTS = reduced GFP signal of wild-type E. coli, primary screen, bacterial rRNA inhibitor project, GFP/RFP fluorescence, OD600, single point; E. coli WT GFP vs humanized-ribosome RFP mutants, 24 h; stronger effect = lower value; DMSO median 0, no signal -100; AID 720706, 2013; actives 1.6% (n = 350,000); GFP signal change (wild-type ribosome), % (no concentration beside the values);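 active means significant combined selectivity score with lowered wild-type GFP, culture density cut under 30%, mutant RFP and density less affected; inactive means any of these conditions unmet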
dFosB act = activators of delta FosB homodimer, primary screen, biochemical, fluorescence polarization, TAMRA-CDK5 oligo, single point | Protein FosB (Mus musculus), P13346 | purified delta FosB; percent of positive-control signal above neutral wells | activation, % at 25 µM | actives 0.99% (n = 340,000);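 active means mean activation above about 17%, with every replicate also reaching it, limit read from the data, passing the limit was not always enough; inconclusive means only one of the two conditions met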
PvdQ inh = P. aeruginosa PvdQ acylase inhibitors, primary screen, biochemical, fluorescence, plate reader and imaging, single point; PvdQ acylase [Pseudomonas aeruginosa LESB58]; purified PvdQ acylase; inhibition, % at 10 µM; actives 0.063% (n = 340,000); AID 488965, 2010; in the data active means inhibition above about 30%, passing the limit was not always enough; inconclusive means no clear call, values can overlap the other calls
SR-BI DiI-HDL act = activators of SR-BI mediated DiI-HDL uptake, primary screen, ldlA[mSR-BI] CHO cells, DiI fluorescence; 3 h; 100 = double the neutral-control signal; activation, % at 12.5 µM; actives 0.096% (n = 320,000); AID 504775, 2011;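 active means mean replicate activation of at least 60% and every replicate at or above 60%; inconclusive means mean or all-replicate condition met, but not both; inactive means mean below 60% and not all replicates reaching 60%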
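Material – SR-BI-overexpressing, LDLR-lacking CHO cells · Medium – BSA-supplemented, HEPES-buffered Ham's F12, pH 7.4 · Doses – single concentration · Times – compound with DiI-HDL co-incubation, 3 h at 37 °C · Measured by – bottom-read fluorescence, 550/595 nm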
Large screens that a line does not name were inactive; ! = a repeat was not active.

Nc1n[nH]c(C2CC2)c1N=Nc1ccc(Cl)cc1	none (no result: SR-BI DiI inh, dFosB act, PvdQ inh, SR-BI DiI-HDL act)
CCCN(CCC)C1=CC(=[N+]2CCCC2)CC(C)(C)C1	rRNA inh HTS -47, SR-BI DiI-HDL act 83
COc1ccc(C(=O)Nc2ccc(OCc3ccccc3)cc2)cc1[N+](=O)[O-]	none (no result: XiGFP reactiv, rRNA inh HTS)
CC(C)(C)Nc1nc2nonc2nc1NC(C)(C)C	rRNA inh HTS -49 (no result: XiGFP reactiv)
COc1ccc(CC(=O)Nc2ncc([N+](=O)[O-])s2)cc1OC	rRNA inh HTS -50
O=C(NCC[C@@H]1CC[C@@H](NS(=O)(=O)c2ccccc2)[C@@H](CO)O1)c1cc(Cl)cc(Cl)c1	rRNA inh HTS -16.4! (no result: SR-BI DiI inh, dFosB act, PvdQ inh, SR-BI DiI-HDL act)
O=C(Nc1ccc2c(c1)CCC2)c1cccs1	none
Cc1cc2c(NC(=O)Nc3ccc(C(C)(C)C)cc3)cccc2nn1	XiGFP reactiv inconclusive, rRNA inh HTS -33
CN(C)C(CNC(=O)c1cc(S(=O)(=O)N(C)c2ccccc2)ccc1Cl)c1cccs1 (stereo unspecified)	rRNA inh HTS -35
Cc1cc(C)c(C#N)c(SCS(=O)Cc2ccc(Cl)cc2)n1 (stereo unspecified)	rRNA inh HTS -44 (no result: XiGFP reactiv)
Nc1nc(-c2ccccc2)c(N=Nc2cccc3ccccc23)s1	SR-BI DiI inh 133.8 (no result: rRNA inh HTS)
Cn1cccc1-c1cc(C(=O)N/N=C/c2cc(Br)ccc2O)[nH]n1	SR-BI DiI inh 105, dFosB act inconclusive
CC(C)(C)c1ccc(C(=O)NCC(=O)NNC(=O)c2ccccc2O)cc1	SR-BI DiI inh 90
COc1cc(C(=O)NNC(=O)CNC(=O)c2ccc(Br)o2)cc(OC)c1OC	none
O=C(CCCN1C(=O)S/C(=C\c2ccccc2)C1=O)NNC(=O)c1ccccc1O	none
Oc1[nH]c2ccccc2c1N=Nc1ccccn1	none
Cc1cc(C)nc(N(C#N)Cc2ccc([N+](=O)[O-])cc2)n1	PvdQ inh 49 (no result: SR-BI DiI inh, SR-BI DiI-HDL act)
Cc1nnc(N2CCCC(C(=O)NCc3ccccc3F)C2)c2nn(-c3ccccc3)c(C)c12 (stereo unspecified)	none
COc1cccc(NC(=O)c2nnn(CC(=O)Nc3cc(C)cc(C)c3)c2N)c1	none
Cc1ccc(-c2[nH]c3ccccc3c2SCCNC(=O)c2cc3ccccc3oc2=O)cc1	none
Cc1ccc(C(=O)NCC(=O)N2CCN(c3ncccn3)CC2)s1	none (no result: XiGFP reactiv, rRNA inh HTS)
CC(=O)OC(C=C(C)C)C/C(C)=C/COc1c2ccoc2cc2oc(=O)ccc12 (stereo unspecified)	rRNA inh HTS -21
COc1cc(Cl)cc(/C=C/c2ccc3cccc(O)c3n2)c1OC	none
CC(=O)c1ccc(S(=O)(=O)Nc2ccc(-n3cnnn3)cc2)cc1	none
CC(=O)Nc1ccc(S(=O)(=O)NCCC(=O)OCC(=O)c2ccc(F)c(F)c2)cc1	none
COc1ccccc1NC(=O)Nc1nc(CC(=O)N2CCN(c3ccccc3)CC2)cs1	SR-BI DiI inh inconclusive
Cc1cccc(NC(=O)NC(C)CCc2ccccc2)c1 (stereo unspecified)	none (no result: rRNA inh HTS)
CCCc1cc(C(=O)Nc2cc(OC)ccc2OC)cs1	rRNA inh HTS -32
CCN(C(=O)COC(=O)c1ccc([N+](=O)[O-])o1)c1cccc2ccccc12	rRNA inh HTS -19
C/C=C/c1ccc([C@H]2[C@H]3CN(Cc4ccc(F)cc4)CC(=O)N3[C@H]2CO)cc1	none (no result: SR-BI DiI inh, dFosB act, PvdQ inh, SR-BI DiI-HDL act)
COc1ccc(N2CCN(S(=O)(=O)c3ccc(Cl)s3)CC2)cc1	none
Cc1cc(OC(=O)c2ccco2)c2c(C)cc(=O)oc2c1	none (no result: XiGFP reactiv, rRNA inh HTS)
CCOc1cc(/C=N/NC(=O)N/N=C/c2ccc(O)c(OCC)c2)ccc1O	none (no result: SR-BI DiI inh, dFosB act, PvdQ inh, SR-BI DiI-HDL act)
COC(=O)c1ccc2c(c1)C(C)(C)C(/C=C/c1ccccc1O)=[N+]2C	SR-BI DiI inh 76, dFosB act 111 (no result: XiGFP reactiv, rRNA inh HTS)
COc1ccc(OC)c(CCNC(=O)C(=O)Nc2ccc3nc4n(c(=O)c3c2)CCCCC4)c1	SR-BI DiI inh 77
S=c1[nH]nc(COc2ccccc2)n1/N=C/c1ccccc1Cl	rRNA inh HTS -24
CC1=C(C(=O)Nc2ccccc2)C(c2ccc(C)cc2)N=C(Nc2nc3ccccc3o2)N1 (stereo unspecified)	dFosB act 42 (no result: XiGFP reactiv, rRNA inh HTS)
O=C(O)C1CCCCC1C(=O)Nc1cccc(Br)c1 (stereo unspecified)	none
CC(=O)Nc1ccc(C(=O)COC(=O)CCS(=O)(=O)c2ccccc2)cc1	none
Cc1cccc(C)c1NC(=O)CNC(=O)CCNC(=O)c1ccco1	none
O=C(CCCSc1nc2ccccc2s1)NCc1ccc2c(c1)OCO2	rRNA inh HTS -28
CC(C)c1nc(SCC(=O)Nc2cccc(C(F)(F)F)c2)c2c(=O)n(C)c(=O)n(C)c2n1	none
Cc1c(/C=N/NC(=O)c2ccccc2O)c2ccccn2c1C(=O)c1ccc(F)cc1	none
CC1(C)c2ccccc2N2CC(=O)N(CC(N)=O)C21C (stereo unspecified)	dFosB act 39.9 (no result: XiGFP reactiv, rRNA inh HTS)
CC1=NN(c2ccccc2)C(=O)C1C=Nc1ccccc1O (stereo unspecified)	rRNA inh HTS -19 (no result: SR-BI DiI inh, SR-BI DiI-HDL act)
Cc1nc(C)c(-c2ccn(S(=O)(=O)c3ccc(Cl)cc3)n2)o1	rRNA inh HTS -19
CCSc1ccc([C@@H]2[C@@H]3C(=O)N(C)C(=O)[C@@H]3[C@]3(C(=O)OC)CCCCN23)cc1OC	SR-BI DiI-HDL act 67.4
CC(=O)c1c(C)[nH]c(C(=O)OCc2ccc(F)cc2Cl)c1C	none
CC(=O)c1c(C)[nH]c(C(=O)OCC(=O)N2CCc3ccccc3C2)c1C	rRNA inh HTS -22
O=c1[nH]c2ccccc2c(O)c1SCCO	none
Cc1ccccc1N1CCN(C2CCCN(C(=O)c3cc(C(C)C)[nH]n3)C2)CC1 (stereo unspecified)	none
COc1ccc2c(c1)CCc1sc(NC(=O)c3ccc(C)cc3)nc1-2	none (no result: XiGFP reactiv, rRNA inh HTS)
CN(C)CCCNC(=O)C[C@H]1CC[C@@H]2[C@H](COC[C@@H](O)CN2CC2CCCCC2)O1	none (no result: SR-BI DiI inh, dFosB act, PvdQ inh, SR-BI DiI-HDL act)
Fc1ccccc1/C=N/NC(=S)Nc1ccc(Cl)cc1Cl	none
O=C(NN=Cc1cccc2ccccc12)C1CC1	none
